Measurements as given in ChEMBL document CHEMBL2407075, “Sulphonamido-quinoxalines: search for anticancer agent” (Eur J Med Chem, 2013).

Legend:
Type in all cases: functional
[1] = tested on: RPMI-8226; experiment: Growth inhibition of human RPMI8226 cells at 10 uM after 48 hrs by sulforhodamine B assay; details: RPMI-8226, 48 h, read-out: GI
Procedure, shortened: (§1)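 Single-dose screen at 10 µM across the NCI 60 panel. Cells in RPMI 1640 with 5% FBS and 2 mM L-glutamine, plated at 5000–40,000/well and preincubated 24 h at 37 °C, 5% CO2. Drug in DMSO, 48 h exposure. Fixed with TCA, stained with SRB, A515 read. Percent growth is taken relative to untreated control, and inhibition is 100 minus growth.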

[2] = tested on: TK-10; experiment: Growth inhibition of human TK10 cells at 10 uM after 48 hrs by sulforhodamine B assay; details: TK-10, 48 h, read-out: GI; procedure, shortened: as §1
[3] = tested on: HCT-116; experiment: Growth inhibition of human HCT116 cells at 10 uM after 48 hrs by sulforhodamine B assay; details: HCT-116, 48 h, read-out: GI
Procedure, shortened: (§2)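 NCI-60 one-dose primary screen at a single 10 µM concentration. Cells in RPMI 1640 with 5% FBS, preincubated 24 h at 37 °C, 5% CO2. Drug exposure 48 h, then TCA fixation, SRB staining and absorbance at 515 nm. Percent growth calculated against time-zero and untreated control wells, then converted to percent growth inhibition.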

[4] = tested on: OVCAR-3; experiment: Growth inhibition of human OVCAR3 cells at 10 uM after 48 hrs by sulforhodamine B assay; details: OVCAR-3, 48 h, read-out: GI; procedure, shortened: as §1
[5] = tested on: COLO 205; experiment: Growth inhibition of human COLO205 cells at 10 uM after 48 hrs by sulforhodamine B assay; details: COLO 205, 48 h, read-out: GI
Procedure, shortened: (§3)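 Single-dose NCI-60 prescreen at 10 µM for 48 h at 37 °C and 5% CO2, using cells grown in RPMI 1640 with 5% FBS and 2 mM glutamine. Protein was measured by SRB after TCA fixation: 10% final for adherent lines, 16% for suspension lines. Absorbance was read at 515 nm. Percent growth inhibition was obtained by subtracting percent growth from 100.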

[6] = Growth inhibition of human NCI-ADR-RES cells at 10 uM after 48 hrs by sulforhodamine B assay; details: read-out: GI; procedure, shortened: as §1
[7] = tested on: NCI-H460; experiment: Growth inhibition of human NCI-H460 cells at 10 uM after 48 hrs by sulforhodamine B assay; details: NCI-H460, 48 h, read-out: GI; procedure, shortened: as §1
[8] = tested on: UACC-62; experiment: Growth inhibition of human UACC62 cells at 10 uM after 48 hrs by sulforhodamine B assay; details: UACC-62, 48 h, read-out: GI; procedure, shortened: as §1
[9] = tested on: HCT-15; experiment: Growth inhibition of human HCT15 cells at 10 uM after 48 hrs by sulforhodamine B assay; details: HCT-15, 48 h, read-out: GI; procedure, shortened: as §2
[10] = tested on: ACHN; experiment: Growth inhibition of human ACHN cells at 10 uM after 48 hrs by sulforhodamine B assay; details: read-out: GI; procedure, shortened: as §3
[11] = tested on: HT-29; experiment: Growth inhibition of human HT-29 cells at 10 uM after 48 hrs by sulforhodamine B assay; details: HT-29, 48 h, read-out: GI; procedure, shortened: as §2
[12] = tested on: SR; experiment: Growth inhibition of human SR cells at 10 uM after 48 hrs by sulforhodamine B assay; details: read-out: GI; procedure, shortened: as §1
[13] = tested on: NCI-H23; experiment: Growth inhibition of human NCI-H23 cells at 10 uM after 48 hrs by sulforhodamine B assay; details: NCI-H23, 48 h, read-out: GI; procedure, shortened: as §1
[14] = tested on: PC-3; experiment: Growth inhibition of human PC3 cells at 10 uM after 48 hrs by sulforhodamine B assay; details: PC-3, 48 h, read-out: GI; procedure, shortened: as §1
[15] = tested on: SK-MEL-28; experiment: Growth inhibition of human SK-MEL-28 cells at 10 uM after 48 hrs by sulforhodamine B assay; details: SK-MEL-28, 48 h, read-out: GI; procedure, shortened: as §1
[16] = tested on: DU-145; experiment: Growth inhibition of human DU145 cells at 10 uM after 48 hrs by sulforhodamine B assay; details: DU-145, 48 h, read-out: GI; procedure, shortened: as §3
[17] = tested on: SF-268; experiment: Growth inhibition of human SF268 cells at 10 uM after 48 hrs by sulforhodamine B assay; details: SF-268, 48 h, read-out: GI; procedure, shortened: as §1
[18] = tested on: OVCAR-8; experiment: Growth inhibition of human OVCAR8 cells at 10 uM after 48 hrs by sulforhodamine B assay; details: OVCAR-8, 48 h, read-out: GI; procedure, shortened: as §1
[19] = tested on: SNB-75; experiment: Growth inhibition of human SNB75 cells at 10 uM after 48 hrs by sulforhodamine B assay; details: SNB-75, 48 h, read-out: GI; procedure, shortened: as §1
[20] = Growth inhibition of human Hs 578T cells at 10 uM after 48 hrs by sulforhodamine B assay; details: read-out: GI; procedure, shortened: as §2
[21] = tested on: UO-31; experiment: Growth inhibition of human UO31 cells at 10 uM after 48 hrs by sulforhodamine B assay; details: UO-31, 48 h, read-out: GI; procedure, shortened: as §1
[22] = tested on: NCI-H226; experiment: Growth inhibition of human NCI-H226 cells at 10 uM after 48 hrs by sulforhodamine B assay; details: NCI-H226, 48 h, read-out: GI; procedure, shortened: as §1
[23] = tested on: U-251; experiment: Growth inhibition of human U251 cells at 10 uM after 48 hrs by sulforhodamine B assay; details: U-251, 48 h, read-out: GI; procedure, shortened: as §1
[24] = tested on: OVCAR-5; experiment: Growth inhibition of human OVCAR5 cells at 10 uM after 48 hrs by sulforhodamine B assay; details: OVCAR-5, 48 h, read-out: GI; procedure, shortened: as §1
[25] = tested on: LOX IMVI; experiment: Growth inhibition of human LOXIMVI cells at 10 uM after 48 hrs by sulforhodamine B assay; details: read-out: GI; procedure, shortened: as §1
[26] = tested on: CAKI-1; experiment: Growth inhibition of human CAKI-1 cells at 10 uM after 48 hrs by sulforhodamine B assay; details: CAKI-1, 48 h, read-out: GI; procedure, shortened: as §3
[27] = tested on: LOX IMVI; experiment: Growth inhibition of human LOXIMVI cells assessed as cell growth at 10^-4 M after 48 hrs by sulforhodamine B assay; details: read-out: Activity
[28] = tested on: CAKI-1; experiment: Growth inhibition of human CAKI-1 cells assessed as cell growth at 10^-7 M after 48 hrs by sulforhodamine B assay; details: CAKI-1, 48 h, read-out: Activity
Procedure, shortened: (§4)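 Five-dose NCI-60 run (0.01, 0.1, 1, 10 and 100 µM, as 10-fold dilutions from a DMSO stock made at 400× the top final level). Cells were grown in RPMI 1640 with 5% FBS and 2 mM glutamine and plated for 24 h. They were then exposed for 48 h at 37 °C and 5% CO2. TCA fixation was followed by SRB staining with A515 read-out. Percent growth was taken relative to time-zero and control plates.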

[29] = tested on: A549; experiment: Growth inhibition of human A549/ATCC cells assessed as cell growth at 10^-7 M after 48 hrs by sulforhodamine B assay; details: A549, 48 h, read-out: Activity; procedure, shortened: as §4

Structure (SMILES) | inhibition of growth at 10 µM [1] [%] | inhibition of growth at 10 µM [2] [%] | inhibition of growth at 10 µM [3] [%] | inhibition of growth at 10 µM [4] [%] | inhibition of growth at 10 µM [5] [%] | inhibition of growth at 10 µM [6] [%] | inhibition of growth at 10 µM [7] [%] | inhibition of growth at 10 µM [8] [%] | inhibition of growth at 10 µM [9] [%] | inhibition of growth at 10 µM [10] [%] | inhibition of growth at 10 µM [11] [%] | inhibition of growth at 10 µM [12] [%] | inhibition of growth at 10 µM [13] [%] | inhibition of growth at 10 µM [14] [%] | inhibition of growth at 10 µM [15] [%] | inhibition of growth at 10 µM [16] [%] | inhibition of growth at 10 µM [17] [%] | inhibition of growth at 10 µM [18] [%] | inhibition of growth at 10 µM [19] [%] | inhibition of growth at 10 µM [20] [%] | also measured
O=C(NS(=O)(=O)c1ccc2nc(-c3ccccc3)c(-c3ccccc3)nc2c1)c1ccccc1 | 58.5 | 2.54 | 36.7 | 19.2 | 19.5 | 27.5 | 32 | 19.6 | 44.9 | 11.8 | 48.4 | 71.1 | 19.6 | 41.9 | 7.63 | 6.85 | 6.89 | 8.02 | 34.7 | 17 | inhibition of growth at 10 µM [21]: 15.2%; inhibition of growth at 10 µM [22]: 62%; inhibition of growth at 10 µM [23]: 21.6%; inhibition of growth at 10 µM [24]: 8.43%; inhibition of growth at 10 µM [25]: 20.5%; inhibition of growth at 10 µM [26]: 7.22%
O=S(=O)(Nc1cccc2ccccc12)c1ccc2nc(-c3ccccc3)c(-c3ccccc3)nc2c1 | 44.3 | 6.34 | 49.9 | 30.9 | 27.9 | 22.6 | 23.6 | 28.9 | 34.3 | 21.9 | 82.5 | 81.1 | 21.3 | 41.8 | 5.98 | 10.9 | 2.78 | 20.6 | 39.9 | 24 | inhibition of growth at 10 µM [21]: 17.9%; inhibition of growth at 10 µM [22]: 44%; inhibition of growth at 10 µM [23]: 7.23%; inhibition of growth at 10 µM [24]: 2.98%; inhibition of growth at 10 µM [25]: 32.9%; inhibition of growth at 10 µM [26]: 3.34%
COc1ccccc1NS(=O)(=O)c1ccc2nc(-c3ccccc3)c(-c3ccccc3)nc2c1 | 65.7 | 1.26 | 55.7 | 13.5 | 28.9 | 41 | 45.5 | 23.4 | 44.7 | 13.1 | 63.9 | 81.9 | 23 | 52.8 | 12.7 | 18.9 | 23.8 | 24.1 | 31.9 | 33.2 | inhibition of growth at 10 µM [21]: 22.8%; inhibition of growth at 10 µM [22]: 69.9%; inhibition of growth at 10 µM [24]: 12.7%; inhibition of growth at 10 µM [25]: 23.3%; inhibition of growth at 10 µM [26]: 23.9%
O=S(=O)(Nc1ccccn1)c1ccc2nc(-c3ccccc3)c(-c3ccccc3)nc2c1 | 89.9 | 30.2 | 72.1 | 48.9 | 54.2 | 73.2 | 63.4 | 41.1 | 62.4 | 34.3 | 81.7 | -3.25 | 46.5 | 72.2 | 30.3 | 37.4 | 27.6 | 52.8 | 61.8 | 76.3 | growth at 100 µM [27]: 57%; growth at 0.1 µM [28]: 93%; growth at 0.1 µM [29]: 98%; inhibition of growth at 10 µM [21]: 45.2%; inhibition of growth at 10 µM [22]: -1.38%; inhibition of growth at 10 µM [23]: 56.5%; inhibition of growth at 10 µM [24]: 24.3%; inhibition of growth at 10 µM [25]: 63.3%; inhibition of growth at 10 µM [26]: 54.1%
NC(=S)NNS(=O)(=O)c1ccc2nc(-c3ccccc3)c(-c3ccccc3)nc2c1 | 46.4 | 2.74 | 17.8 | 1.84 | 4.83 | 11.9 | 15.6 | 24.3 | 29.9 | 1.83 | 30.8 | 50 | 11.6 | 34.6 | 6.93 | 2.73 | 2.92 | 5.83 | 25.6 | 6.63 | inhibition of growth at 10 µM [21]: 13.7%; inhibition of growth at 10 µM [22]: 52.9%; inhibition of growth at 10 µM [23]: 26.8%; inhibition of growth at 10 µM [24]: 4.85%; inhibition of growth at 10 µM [25]: 11.2%; inhibition of growth at 10 µM [26]: 2.94%
CC(=S)NS(=O)(=O)c1ccc2nc(-c3ccccc3)c(-c3ccccc3)nc2c1 | 39.6 | 6.93 | 14.5 | 1.94 | 4.64 | 8.63 | 8.63 | 20.7 | 26.2 | 16.6 | 21.5 | 41 | 11.7 | 33.9 | 1.73 | 2.63 | 1.86 | 3.93 | 26.9 | 20.8 | inhibition of growth at 10 µM [21]: 10.6%; inhibition of growth at 10 µM [22]: 53.6%; inhibition of growth at 10 µM [23]: 10.3%; inhibition of growth at 10 µM [24]: 2.84%; inhibition of growth at 10 µM [25]: 12.2%; inhibition of growth at 10 µM [26]: 5.83%
